Scp-1 inhibitor: blocks human Scp-1 phosphatase activity; inhibition, % at 20 µM; Q9GZU7; Recombinant Scp1, phosphopeptide, malachite green phosphate absorbance; 340,000 compounds, 0.88% hits;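 active = inhibition above about 50% at 20 µM, limit read from the data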;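 note: plate controls were DMSO wells with enzyme for no effect and wells lacking enzyme for full effect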
Target sequence (Q9GZU7 76-261 limits assumed): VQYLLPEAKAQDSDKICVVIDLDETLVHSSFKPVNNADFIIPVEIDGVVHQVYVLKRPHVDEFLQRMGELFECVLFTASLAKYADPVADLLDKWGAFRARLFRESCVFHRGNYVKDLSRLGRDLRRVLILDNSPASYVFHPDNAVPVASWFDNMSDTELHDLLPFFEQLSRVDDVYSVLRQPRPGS
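Times: enzyme reaction 45 min at room temperature, colour 5 min, stabilisation 30 min. Material: SCP-1 catalytic fragment, aa 76-261. Medium: Acidic Tris acetate buffer with magnesium and detergent. Signal: colorimetric free-phosphate detection, absorbance 630 nm. Read-out basis: % inhibition of SCP-1 phosphate liberation. Reagent: Phosphorylated 17-residue peptide substrate.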
SUMO1-SIM PPI: alters human SUMO1 binding to SIM partners; P63165; SUMO1 binding to a labelled peptide, TR-FRET, 1 h; inhibition, % at 20 µM; 360,000 compounds, 0.33% hits; AID 602429; in the data active = inhibition above about 37%
Target sequence (P63165 whole entry, looked up): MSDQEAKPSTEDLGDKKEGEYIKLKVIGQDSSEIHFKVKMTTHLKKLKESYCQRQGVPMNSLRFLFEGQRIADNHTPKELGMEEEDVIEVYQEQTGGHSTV
STEP inh: inhibitors of human striatal-enriched phosphatase STEP. P54829. inhibition, % at 20 µM. recombinant STEP, OMFP fluorogenic substrate, fluorescence. 360,000 compounds, 0.25% hits. AID 588621;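 active = inhibition at 20 µM, scaled per plate between control wells, above about 37%, limit read from the data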;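 note: 0% = DMSO with enzyme and substrate and 100% = substrate only without enzyme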
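System: STEP (striatal-enriched tyrosine phosphatase) enzyme, cell-free; medium: Bis-Tris pH 6.0 buffer with DTT, detergent; dosing: 20 µM, 1% DMSO; times: reaction 20 min, ambient temperature; detection: fluorescence, 480/540 nm; read-out basis: normalized % inhibition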
LMPTP block: LMPTP (human) inhibition; recombinant LMPTP-A, OMFP fluorogenic substrate, fluorescence intensity; inhibition, % at 20 µM; P24666; 360,000 compounds, 0.22% hits;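 active = compounds that cut the enzyme signal by at least half of the control window in the single-dose screen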;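 note: plate controls were DMSO wells with enzyme plus substrate for no effect and substrate without enzyme for full effect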
Target sequence (P24666 whole entry, looked up): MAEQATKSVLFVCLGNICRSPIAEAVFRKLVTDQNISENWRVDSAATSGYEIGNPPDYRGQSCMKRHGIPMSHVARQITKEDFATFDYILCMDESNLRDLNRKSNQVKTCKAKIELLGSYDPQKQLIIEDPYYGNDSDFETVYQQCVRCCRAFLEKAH
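Test system – LMPTP-A phosphatase enzyme · Quantity – 0.625 nM LMPTP-A final · Reagent – OMFP substrate, 400 µM final · Dosing – one test concentration per compound, 20 µM, with 3% DMSO overall · Timing – 50 min enzyme reaction at room temperature, protected from light · Detection – fluorescence intensity · Controls – substrate-only low control, DMSO enzyme-plus-substrate high control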
DNMT1 inh: inhibitors of human DNMT1. 360,000 compounds, 0.83% hits. AID 588458. DNMT1 molecular beacon, Hinp1I cleavage, fluorescence. inhibition (reported as % activation of signal), % at 10 µM; in the data active = inhibition above about 50%
HKDC1 inhibitor: HKDC1 (human) hexokinase inhibition | 340,000 compounds, 0.16% hits | inhibition, % at 20 µM | Q2TB90 | recombinant HKDC1, G6PDH/diaphorase resazurin coupled fluorescence;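 active = inhibition above about 35% when tested at 20 µM, limit read from the data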;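 note: plate controls were DMSO wells with enzyme for no effect and DMSO wells lacking enzyme for full effect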
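Test system: recombinant HKDC1 (HK5) hexokinase enzyme, produced in-house / Doses: 20 µM test compound, 1% DMSO / Timing: 90 min, room temperature / Detection: G6PDH/diaphorase-coupled fluorescence, 1 mM NADP, 100 µM resazurin, 525/613 nm / Control set: DMSO wells with and without enzyme mix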
Scp1 confirm: Scp-1 (human) inhibition, single-dose confirmed; shares compounds with Scp-1 inhibitor; recombinant SCP-1 catalytic domain, phosphate release, malachite green absorbance; inhibition, % at 20 µM; 2,500 compounds, 61% hits; AID 540281;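 note: plate controls were DMSO with enzyme for no effect and buffer wells lacking enzyme for full effect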
MG interference: counter-screen for Scp-1 inhibitors: colorimetric interference; 2,500 tested, under 10 active; apparent inhibition (interference), % at 20 µM; Colorimetric interference counterscreen, malachite green absorbance 630 nm; shares compounds with Scp-1 inhibitor; AID 540313;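 note: compounds added after enzyme reaction finished so only phosphate colour detection is probed; plate controls were DMSO wells with completed Scp-1 reaction for no effect and substrate wells lacking enzyme for full effect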
Scp-1 Tm shift: Scp-1 (human) binding by thermal shift | Recombinant SCP1, Sypro Orange thermal shift Tm | thermal shift relative to vanadate control, % at 40 µM | shares compounds with Scp-1 inhibitor | 1,500 compounds, 25% hits;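 active = substances whose mean melting-temperature shift, as a percentage of the reference inhibitor's shift, reaches about 5.3%, limit read from the data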;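 note: 0% = Tm of DMSO wells and 100% = Tm with sodium orthovanadate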
* = called active by the depositor; / = no result given. This is a sample that favours compounds with a hit; in the whole collection about 1.8% have one here.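 Rule for the calls, unless noted: active = inhibition of at least 30% at 20 µM; inactive = the rest.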

SMILES	Scp-1 inhibitor	SUMO1-SIM PPI	STEP inh	LMPTP block	DNMT1 inh	HKDC1 inhibitor	Scp1 confirm	MG interference	Scp-1 Tm shift
O=c1ccc2cc3c4c(c2o1)CCCN4CCC3	-8	15	-11	31	28	10	/	/	/
O=C(CSC(=S)N1CCOCC1)c1cc2ccccc2oc1=O	2	-21	1	0	1	0	/	/	/
C[C@@H](C(=O)N[C@H](C(=O)O)c1ccccc1)n1nnc2ccccc2c1=O	-3	-2	-2	-2	0	-8	/	/	/
Cc1cccc(C)c1NC(=O)CSc1nnc(NC(=O)c2ccccc2C(=O)O)s1	65*	2	0	-1	-1	-5	2	-13	/
O=C1C=C(Nc2ccc(O)cc2)C(=O)c2ccccc21	-4	-45	-3	8	-6	18	/	/	/
COc1cccc(CNC(=O)COC(=O)CCc2cc(OC)c(OC)c(OC)c2)c1	7	8	4	-1	-1	-1	/	/	/
O=C(Nc1ccc(Br)cn1)c1coc(=O)c(Br)c1	69*	-6	2	-2	9	8	25	-7	/
COc1ccc(NC(=O)CN(c2ccccc2)S(=O)(=O)N(C)C)cc1OC	76*	3	0	9	13	-6	69*	-2	-4
CCCCCCCCCC(=O)N[C@@H]1c2cc(OC)c(OC)cc2C[C@H]1O	-4	-1	0	1	2	1	/	/	/
O=C1C2CCCCN2C(=O)N1CCCCN1CCN(c2ccccc2Oc2ccccc2)CC1 (stereo not drawn)	-6	4	-1	-3	-6	-4	/	/	/
Cc1c(=O)n(OCc2cccc(F)c2)c2ccccc2[n+]1[O-]	-2	-31	18	0	0	-2	/	/	/
COc1cccc2cc(C(=O)NCc3ccco3)c(=Nc3ccc(C(=O)O)cc3)oc12	56*	-17	0	0	-4	20	32*	-19	0
Cc1ccc(C(=O)N2CCN(c3ncnc4c(C)csc34)CC2)cc1	58*	2	0	1	0	1	4	-1	/
O=C(CSc1nc(-c2ccccc2)nc2ccccc12)Nc1cccc(C(=O)O)c1	24	11	2	0	2	22	/	/	/
COc1ccc([N+](=O)[O-])cc1CSc1ccccn1	61*	-11	-1	-1	-2	1	-2	-9	/
CCCCC1(C)OC(=O)C(=Cc2ccc(-c3ccc(Cl)c(C(=O)O)c3)o2)C(=O)O1 (stereo not drawn)	60*	17	11	0	37	14	45*	-12	-28
C/C(=N\NC(=O)c1cccc(N/N=C(\C)c2ccco2)c1)c1ccco1	61*	23	2	8	4	8	62*	-15	6.1*
O=C(NCCc1ccccc1)c1ccc(-c2ccccc2C(F)(F)F)o1	97*	/	/	/	/	6	20	-27	/
COc1cccc(-c2ccc(NC(=O)C3CCCN(CCCn4cccn4)C3)cc2)c1 (stereo not drawn)	-2	10	3	2	-8	5	/	/	/
CSCC[C@H](NC(=O)c1cccc(S(=O)(=O)N2CCCCC2)c1)c1nc2ccccc2[nH]1	59*	-1	0	-1	2	2	3	-5	/
CCc1ccc(NC(=O)CS(=O)CC(=O)Nc2ccc(F)cc2F)cc1 (stereo not drawn)	94*	-3	10	6	12	10	89*	-4	-21
CN(C)C(=O)COC(=O)c1ccc(S(=O)(=O)NCc2ccco2)cc1	75*	5	5	-1	44	-7	54*	-10	-16
